# In ChEMBL document CHEMBL4689842, “EUbOPEN Chemogenomics Library wave 1” (2021):
# System: HEK-293T
# Experiment: Multiplex assay against HEK293T;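 on Population Tubulin-Different-Phenotype (%): share of the cells with healthy nuclei that show this phenotype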
# Format: toxicity, cell-based
# Conditions: human
# How it was run: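 On a CQ1 microscope at 37°C and 5% CO2, live cells were imaged after compound addition. They had been stained at seeding with Hoechst33342, BioTracker Green Microtubule Cytoskeleton Dye, MitoTracker Red and Annexin V Alexa Fluor 680. CellPathfinder machine-learning gating assigned cells to Hoechst high-intensity objects or normal cells, normal cells to healthy, pyknosed or fragmented nuclei, and pyknosed cells to mitotic or apoptotic. Tubulin, mitochondrial-mass and membrane-permeability phenotypes are per cents of healthy-nucleus cells.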
# [1] = 12 h, 1 µM, compound concentration 1 uM, replicate 1
# [2] = 12 h, 1 µM, compound concentration 1 uM, replicate 2
# [3] = 12 h, 10 µM, compound concentration 10 uM, replicate 1
# [4] = 12 h, 10 µM, compound concentration 10 uM, replicate 2
# [5] = 24 h, 1 µM, compound concentration 1 uM, replicate 1
# [6] = 24 h, 1 µM, compound concentration 1 uM, replicate 2
# [7] = 24 h, 10 µM, compound concentration 10 uM, replicate 1
# [8] = 24 h, 10 µM, compound concentration 10 uM, replicate 2
compound,measurement,setting,value
Cc1cn(-c2cc(NC(=O)c3ccc4c(c3)CN(c3cncnc3)C[C@@H]4C)cc(C(F)(F)F)c2)cn1,Population Apoptotic (%),[1],15%
same,Population Fragmented Nuclei (%),[1],25%
same,Population Healthy Nuclei (%),[1],52%
same,Population Hoechst High Intensity Objects (%),[1],20%
same,Population Membrane Permeable-Phenotype (%),[1],5%
same,Population Mitochondria Different-Phenotype (%),[1],6%
same,Population Mitotic Cells (%),[1],84%
same,Population Normal (%),[1],79%
same,Population Pyknosed Nuclei (%),[1],22%
same,Population Tubulin-Different-Phenotype (%),[1],4%
same,Total Cell Count,[1],536
same,Population Apoptotic (%),[2],8%
same,Population Fragmented Nuclei (%),[2],6%
same,Population Healthy Nuclei (%),[2],87%
same,Population Hoechst High Intensity Objects (%),[2],3%
same,Population Membrane Permeable-Phenotype (%),[2],2%
same,Population Mitochondria Different-Phenotype (%),[2],8%
same,Population Mitotic Cells (%),[2],91%
same,Population Normal (%),[2],96%
same,Population Pyknosed Nuclei (%),[2],5%
same,Total Cell Count,[2],1397
same,Population Apoptotic (%),[3],17%
same,Population Fragmented Nuclei (%),[3],17%
same,Population Healthy Nuclei (%),[3],62%
same,Population Hoechst High Intensity Objects (%),[3],13%
same,Population Membrane Permeable-Phenotype (%),[3],12%
same,Population Mitochondria Different-Phenotype (%),[3],6%
same,Population Mitotic Cells (%),[3],82%
same,Population Normal (%),[3],86%
same,Population Pyknosed Nuclei (%),[3],20%
same,Population Tubulin-Different-Phenotype (%),[3],37%
same,Total Cell Count,[3],653
same,Population Apoptotic (%),[4],16%
same,Population Fragmented Nuclei (%),[4],5%
same,Population Healthy Nuclei (%),[4],88%
same,Population Hoechst High Intensity Objects (%),[4],4%
same,Population Membrane Permeable-Phenotype (%),[4],5%
same,Population Mitochondria Different-Phenotype (%),[4],24%
same,Population Mitotic Cells (%),[4],83%
same,Population Normal (%),[4],95%
same,Population Pyknosed Nuclei (%),[4],5%
same,Population Tubulin-Different-Phenotype (%),[4],40%
same,Total Cell Count,[4],1483
same,Population Apoptotic (%),[5],23%
same,Population Fragmented Nuclei (%),[5],16%
same,Population Healthy Nuclei (%),[5],72%
same,Population Hoechst High Intensity Objects (%),[5],15%
same,Population Membrane Permeable-Phenotype (%),[5],9%
same,Population Mitochondria Different-Phenotype (%),[5],3%
same,Population Mitotic Cells (%),[5],76%
same,Population Normal (%),[5],84%
same,Population Pyknosed Nuclei (%),[5],11%
same,Population Tubulin-Different-Phenotype (%),[5],3%
same,Total Cell Count,[5],545
same,Population Apoptotic (%),[6],6%
same,Population Fragmented Nuclei (%),[6],15%
same,Population Healthy Nuclei (%),[6],81%
same,Population Hoechst High Intensity Objects (%),[6],2%
same,Population Membrane Permeable-Phenotype (%),[6],5%
same,Population Mitochondria Different-Phenotype (%),[6],2%
same,Population Mitotic Cells (%),[6],93%
same,Population Normal (%),[6],97%
same,Population Pyknosed Nuclei (%),[6],2%
same,Population Tubulin-Different-Phenotype (%),[6],5%
same,Total Cell Count,[6],2221
same,Population Apoptotic (%),[7],15%
same,Population Fragmented Nuclei (%),[7],16%
same,Population Healthy Nuclei (%),[7],73%
same,Population Hoechst High Intensity Objects (%),[7],12%
same,Population Membrane Permeable-Phenotype (%),[7],29%
same,Population Mitochondria Different-Phenotype (%),[7],6%
same,Population Mitotic Cells (%),[7],84%
same,Population Normal (%),[7],87%
same,Population Pyknosed Nuclei (%),[7],10%
same,Population Tubulin-Different-Phenotype (%),[7],54%
same,Total Cell Count,[7],740
same,Population Apoptotic (%),[8],8%
same,Population Fragmented Nuclei (%),[8],12%
same,Population Healthy Nuclei (%),[8],84%
same,Population Hoechst High Intensity Objects (%),[8],3%
same,Population Membrane Permeable-Phenotype (%),[8],14%
same,Population Mitochondria Different-Phenotype (%),[8],7%
same,Population Mitotic Cells (%),[8],91%
same,Population Normal (%),[8],96%
same,Population Pyknosed Nuclei (%),[8],3%
same,Population Tubulin-Different-Phenotype (%),[8],55%
same,Total Cell Count,[8],2031
